How the values were obtained:
Mus musculus [1] = assay: Compound was evaluated for anticonvulsant activity against subcutaneous pentylenetetrazole-induced convulsions after 4 hr; C is inactive at 300 mg/kg.; format: functional, organism-based; design: dose 300 mg/kg
Summary of the method: (§1)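 Male Carworth Farms number-one mice were dosed ip in 30% PEG 400, at 30, 100 or 300 mg/kg (sometimes 600 mg/kg). Pentylenetetrazole, 85 mg/kg as a 0.5% solution, was injected subcutaneously in the posterior midline. Protection meant no episode of clonic spasms lasting at least 5 s during a 30-min observation period.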

Mus musculus [2] = assay: Compound was evaluated for anticonvulsant activity against maximal electric shock (MES) induced convulsions after 4 hr; C is inactive at 300 mg/kg.; format: functional, organism-based; design: dose 300 mg/kg
Mus musculus [3] = assay: Compound was evaluated for toxicity by rotarod assay method after 4 hr; C is inactive at 300 mg/kg.; format: organism-based; design: dose 300 mg/kg; conditions: in vivo
Summary of the method: (§2)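 Male Carworth Farms number-one mice received test compound intraperitoneally in 30% polyethylene glycol 400 at 30, 100 and 300 mg/kg, with 600 mg/kg in some cases. Neurological deficit was read at 30 min or 4 h after dosing on a 1-in.-diameter knurled plastic rod turning at 6 rpm. Toxicity was scored as failure to stay on the rod for 1 min.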

Mus musculus [4] = assay: Compound was evaluated for toxicity by rotarod assay method after 30 minutes; C is inactive at 300 mg/kg.; format: organism-based; design: dose 300 mg/kg; conditions: in vivo, 0.5 h; summary of the method: as §2
Mus musculus [5] = assay: Compound was evaluated for anticonvulsant activity against maximal electric shock (MES) induced convulsions after 30 minutes;C is inactive at 300 mg/kg.; format: functional, organism-based; design: dose 300 mg/kg
Mus musculus [6] = assay: Compound was evaluated for anticonvulsant activity against subcutaneous pentylenetetrazole-induced convulsions after 30 minutes;C is inactive at 300 mg/kg.; format: functional, organism-based; design: dose 300 mg/kg; summary of the method: as §1
Mus musculus [7] = assay: Compound was evaluated for anticonvulsant activity against subcutaneous pentylenetetrazole-induced convulsions after 4 hr at a dose of 100 mg/kg; format: functional; summary of the method: as §1
Mus musculus [8] = assay: Compound was evaluated for anticonvulsant activity against maximal electric shock (MES) induced convulsions after 4 hr; C indicates no activity at 300 mg/kg.; format: functional, organism-based; design: dose 300 mg/kg
Mus musculus [9] = assay: Compound was evaluated for anticonvulsant activity against subcutaneous pentylenetetrazole-induced convulsions after 30 minutes; C indicates no activity at 300 mg/kg.; format: functional, organism-based; design: dose 300 mg/kg; summary of the method: as §1
Mus musculus [10] = assay: Compound was evaluated for anticonvulsant activity against maximal electric shock (MES) induced convulsions after 30 minutes; C indicates no activity at 300 mg/kg.; format: functional, organism-based; design: dose 300 mg/kg
Mus musculus [11] = assay: Compound was evaluated for toxicity by rotarod assay method after 30 minutes; C indicates no activity at 300 mg/kg.; format: organism-based; design: dose 300 mg/kg; conditions: in vivo, 0.5 h; summary of the method: as §2
Mus musculus [12] = assay: Compound was evaluated for toxicity by rotarod assay method after 4 hr; C indicates no activity at 300 mg/kg.; format: organism-based; design: dose 300 mg/kg; conditions: in vivo; summary of the method: as §2
Mus musculus [13] = assay: Compound was evaluated for anticonvulsant activity against maximal electric shock (MES) induced convulsions after 30 minutes; C is inactive at 300 mg/kg.; format: functional, organism-based; design: dose 300 mg/kg
[14] = Compound was evaluated for anticonvulsant activity by rotarod procedure; format: ADME, organism-based; conditions: mouse, in vivo
Summary of the method: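 Male Carworth Farms mice were dosed ip in 30% PEG 400 and then placed on a knurled plastic rod 1 in. in diameter, rotating at 6 rpm. Neurotoxicity was failure to stay on the rod for 1 min. TD50 was derived graphically.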

Mus musculus [15] = assay: Compound was evaluated for anticonvulsant activity against maximal electric shock (MES) induced convulsions after 30 minutes at a dose of 100 mg/kg; format: functional
Mus musculus [16] = assay: Compound was evaluated for toxicity by rotarod assay method after 30 minutes at a dose of 300 mg/kg; format: organism-based; design: dose 300 mg/kg; conditions: in vivo, 0.5 h; summary of the method: as §2
[17] = Protective index is the ratio of TD50 to ED50; format: ADME; conditions: for selectivity ratio: read-out: Protective index
Summary of the method: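 Protective index was calculated as rotorod TD50 divided by anti-MES ED50. Both were graphical median doses from ip dosing in 30% PEG 400 in male Carworth Farms mice.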

Mus musculus [18] = assay: Compound was evaluated for anticonvulsant activity against subcutaneous pentylenetetrazole-induced convulsions after 4 hr; C indicates no activity at 300 mg/kg.; format: functional, organism-based; design: dose 300 mg/kg; summary of the method: as §1
Mus musculus [19] = species: Mus musculus; assay: Compound was evaluated for anticonvulsant activity against maximal electric shock induced seizures; format: functional
Summary of the method: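 Male Carworth Farms number-one mice received the compound ip in 30% polyethylene glycol 400 before maximal electroshock testing, at several dose levels. The median effective dose (ED50) was obtained by the graphical method.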

Mus musculus [20] = assay: Compound was evaluated for anticonvulsant activity against subcutaneous pentylenetetrazole-induced convulsions after 30 minutes; E indicates no activity at 30 mg/kg.; format: functional, organism-based; design: dose 30 mg/kg; summary of the method: as §1
Mus musculus [21] = assay: Compound was evaluated for toxicity by rotarod assay method after 4 hr; E indicates no activity at 30 mg/kg.; format: organism-based; design: dose 30 mg/kg; conditions: in vivo; summary of the method: as §2
Mus musculus [22] = assay: Compound was evaluated for anticonvulsant activity against maximal electric shock (MES) induced convulsions after 4 hr; E indicates no activity at 30 mg/kg.; format: functional, organism-based; design: dose 30 mg/kg
Mus musculus [23] = assay: Compound was evaluated for anticonvulsant activity against maximal electric shock (MES) induced convulsions after 30 minutes at a dose of 30 mg/kg; format: functional
Mus musculus [24] = assay: Compound was evaluated for toxicity by rotarod assay method after 30 minutes at a dose of 100 mg/kg; format: organism-based; design: dose 100 mg/kg; conditions: in vivo, 0.5 h; summary of the method: as §2
Mus musculus [25] = assay: Compound was evaluated for anticonvulsant activity against subcutaneous pentylenetetrazole-induced convulsions after 4 hr; E indicates no activity at 30 mg/kg.; format: functional, organism-based; design: dose 30 mg/kg; summary of the method: as §1
Mus musculus [26] = assay: Compound was evaluated for anticonvulsant activity against maximal electric shock (MES) induced convulsions after 4 hr at a dose of 300 mg/kg; format: functional
Mus musculus [27] = assay: Compound was evaluated for anticonvulsant activity against subcutaneous pentylenetetrazole-induced convulsions; format: functional; conditions: sc; summary of the method: as §1
Mus musculus [28] = assay: Compound was evaluated for anticonvulsant activity against subcutaneous pentylenetetrazole-induced convulsions after 30 minutes at a dose of 300 mg/kg; format: functional; summary of the method: as §1
Mus musculus [29] = assay: Compound was evaluated for anticonvulsant activity against maximal electric shock (MES) induced convulsions after 30 minutes at a dose of 300 mg/kg; format: functional
Mus musculus [30] = assay: Compound was evaluated for anticonvulsant activity against subcutaneous pentylenetetrazole-induced convulsions after 4 hr at a dose of 300 mg/kg; format: functional; summary of the method: as §1

Row | Structure (SMILES) | Activity (Mus musculus [1]) | Activity (Mus musculus [2]) | Toxicity (Mus musculus [3]) | Toxicity (Mus musculus [4]) | Activity (Mus musculus [5]) | Activity (Mus musculus [6]) | Activity (Mus musculus [8]) | Toxicity (Mus musculus [12]) | TD50 [14] | selectivity ratio [17] | ED50 (Mus musculus [19]) | other results
1 | CC(NC(=O)c1ccc(N(C)C)cc1)c1ccccc1 (stereo unspecified) | No activity at 300 mg/kg | No activity at 300 mg/kg | No activity at 300 mg/kg | No activity at 300 mg/kg | No activity at 300 mg/kg | No activity at 300 mg/kg | – | – | – | – | – | –
2 | CC(=O)Nc1ccc(C(=O)NC(C)c2ccccc2)cc1 (stereo unspecified) | No activity at 300 mg/kg | No activity at 300 mg/kg | No activity at 300 mg/kg | No activity at 300 mg/kg | No activity at 300 mg/kg | No activity at 300 mg/kg | – | – | – | – | – | –
3 | COc1ccc(C(C)NC(=O)c2ccc(N)cc2)cc1 (stereo unspecified) | – | – | – | – | – | – | No activity at 300 mg/kg | No activity at 300 mg/kg | – | – | – | Activity (Mus musculus [7]): 3; Activity (Mus musculus [9]): No activity at 300 mg/kg; Activity (Mus musculus [10]): No activity at 300 mg/kg; Toxicity (Mus musculus [11]): No activity at 300 mg/kg
4 | CCOC(=O)Nc1ccc(C(=O)NC(C)c2ccccc2)cc1 (stereo unspecified) | No activity at 300 mg/kg | No activity at 300 mg/kg | No activity at 300 mg/kg | No activity at 300 mg/kg | – | No activity at 300 mg/kg | – | – | – | – | – | Activity (Mus musculus [13]): No activity at 300 mg/kg
5 | CC(NCc1cccc(N)c1)c1ccccc1 (stereo unspecified) | – | – | – | – | – | – | No activity at 300 mg/kg | No activity at 300 mg/kg | 49.7 mg/kg | 1.53 | 32.4 mg/kg | Activity (Mus musculus [15]): 3; Activity (Mus musculus [9]): No activity at 300 mg/kg; Toxicity (Mus musculus [16]): 2; Activity (Mus musculus [18]): No activity at 300 mg/kg
6 | CN(C)c1ccc(C(=O)Nc2ccccc2)cc1 | No activity at 300 mg/kg | No activity at 300 mg/kg | No activity at 300 mg/kg | No activity at 300 mg/kg | No activity at 300 mg/kg | No activity at 300 mg/kg | – | – | – | – | – | –
7 | CNc1ccc(C(=O)NCc2ccccc2)cc1 | No activity at 300 mg/kg | No activity at 300 mg/kg | No activity at 300 mg/kg | No activity at 300 mg/kg | No activity at 300 mg/kg | No activity at 300 mg/kg | – | – | – | – | – | –
8 | CC(NC(=O)c1ccc(CN(C)C)cc1)c1ccccc1 (stereo unspecified) | – | – | – | – | – | – | – | – | 34.3 mg/kg | 2.63 | 13 mg/kg | Activity (Mus musculus [20]): No activity at 30 mg/kg; Toxicity (Mus musculus [21]): No activity at 30 mg/kg; Activity (Mus musculus [22]): No activity at 30 mg/kg; Activity (Mus musculus [23]): 4; Toxicity (Mus musculus [24]): 3; Activity (Mus musculus [25]): No activity at 30 mg/kg
9 | CC(NC(=O)c1ccccc1)c1ccc(N)cc1 (stereo unspecified) | – | – | – | – | – | – | – | No activity at 300 mg/kg | 190 mg/kg | 2.79 | 68.2 mg/kg | Activity (Mus musculus [26]): 2; Activity (Mus musculus [15]): 3; ED50 (Mus musculus [27]): 126 mg/kg; Activity (Mus musculus [28]): 2; Toxicity (Mus musculus [16]): 2; Protective index [17]: 1.51; Activity (Mus musculus [18]): No activity at 300 mg/kg
10 | CC(NC(=O)c1ccc(N)cc1)c1ccc(Cl)cc1 (stereo unspecified) | – | – | – | – | – | – | No activity at 300 mg/kg | No activity at 300 mg/kg | – | – | – | Activity (Mus musculus [29]): 2; Activity (Mus musculus [30]): 2; Activity (Mus musculus [28]): 2; Toxicity (Mus musculus [11]): No activity at 300 mg/kg
